Experimental data from different studies.
Values after ≈ are worked out from the molar mass of the structure shown.
Observed: microbial growth

CC(C)Oc1c(NC(=O)c2ccc(NC(=O)[C@H](CC(N)=O)NC(=O)c3ccc(NC(=O)c4ccc(C#N)s4)cc3)cc2)ccc(C(=O)Nc2ccc(C(=O)O)cc2)c1O
MIC (Citrobacter freundii; DSM30039): ≤ 0.03 µg/mL

O=C(O)c1cccc(-n2c(/C=C/c3ccc(F)cc3)nc3ccncc3c2=O)c1
MIC (Enterococcus faecium; broth dilution; NCTC7171): > 128 µg/mL

O=C(O)CCc1cccc(Oc2ccc(-c3noc(-c4ccc(O)cc4)n3)cc2)c1
MIC (Enterococcus faecium; broth dilution; 24 h): > 32 µg/mL

COC(=O)CCNC(=O)c1cccc(-n2c(/C=C/c3ccc(C#N)cc3)nc3ccccc3c2=O)c1
MIC (Enterococcus faecium; broth dilution; NCTC7171): > 128 µg/mL

O=C(O)Cc1ccc(Oc2ccc(-c3noc(-c4ccc(O)cc4)n3)cc2)cc1
MIC (Enterococcus faecium; broth dilution; 24 h): > 32 µg/mL

CC(C)Oc1c(NC(=O)c2ccc(NC(=O)c3ccc(NC(=O)[C@H](CC(N)=O)NC(=O)c4ccc(NC(=O)c5ccc(C#N)s5)cc4)cc3)c(OC(C)C)c2O)ccc(C(=O)O)c1O
MIC (Citrobacter freundii; DSM30039): 0.5 µg/mL (≈ 0.561 µM)

N#Cc1ccc(/C=C/c2nc3ccncc3c(=O)n2-c2cccc(O)c2)cc1
MIC (Enterococcus faecium; broth dilution; NCTC7171): 128 µg/mL (≈ 349 µM)

C/C(=C\c1ccc(C#N)cc1)C(=O)Nc1ccc(C(=O)N[C@@H](CC(N)=O)C(=O)Nc2ccc(C(=O)Nc3ccc(C(=O)Nc4ccc(C(=O)O)cc4)c(O)c3OC(C)C)cc2)cc1
MIC (Citrobacter freundii; DSM30039): 0.06 µg/mL (≈ 0.0704 µM)

CC(C)Nc1cccc(-n2c(/C=C/c3ccc(C#N)cc3)nc3ccccc3c2=O)c1
MIC (Enterococcus faecium; broth dilution; NCTC7171): > 128 µg/mL

O=C(O)Cc1ccccc1Oc1ccc(-c2noc(-c3ccc(O)cc3)n2)cc1
MIC (Enterococcus faecium; broth dilution; 24 h): > 32 µg/mL

C[C@@H](O)[C@H]1C(=O)N2C(C(=O)O)=C(S[C@@H]3CN[C@H](C(=O)N(C)C)C3)[C@H](C)[C@H]12
MIC (Citrobacter freundii; broth dilution; clinical isolate): > 64 µg/mL

CO[C@@H](C(N)=O)[C@H](NC(=O)c1ccc(NC(=O)c2ccc(C#N)cc2)cc1)C(=O)Nc1ccc(C(=O)Nc2ccc(C(=O)Nc3ccc(C(=O)O)cc3)c(O)c2OC(C)C)cc1
MIC (Citrobacter freundii; DSM30039): ≤ 0.03 µg/mL

Nc1ccc(-c2nc(-c3ccc(Oc4ccccc4)cc3)no2)cc1
MIC (Enterococcus faecium; broth dilution; 24 h): > 32 µg/mL

O=C(O)c1cn(C2CC2)c2cc(N3CCNCC3)c(F)cc2c1=O
MIC (Citrobacter freundii; DSM30039): ≤ 0.03 µg/mL

O=C(O)CCc1ccccc1Oc1ccc(-c2noc(-c3ccc(O)cc3)n2)cc1
MIC (Enterococcus faecium; broth dilution; 24 h): > 32 µg/mL
